Measurements published in ChEMBL document CHEMBL1177884, “1,2-ethane bis-1-amino-4-benzamidine is active against several brain insult and seizure challenges through anti-NMDA mechanisms targeting the 3H-TCP binding site and antioxidant action” (Eur J Med Chem, 2010).
Blank lines part the entries; values can stand above or below the compound they belong to. Activity calls are given as the source filed them.

Tests used:
[1] = system: Mus musculus; assay: Neurotoxicity in Swiss mouse assessed as inability of animal to maintain on rotarod at 30 mg/kg, ip after 4 hrs by rotarod test; assay type: toxicity, organism-based; details: in vivo
Method in brief: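 Minimal acute neurotoxicity assessed by rotarod: mouse placed on a 1 inch knurled rod rotating at 6 rpm, at 15 min, 30 min, 1 h or 4 h after ip dosing in methylcellulose.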

[2] = system: Mus musculus; assay: Anticonvulsant activity in Swiss mouse assessed as inhibition of maximal electroshock-induced seizures at 100 mg/kg, ip after 30 mins; assay type: functional, organism-based; design: dose 100 mg/kg
Method in brief: (§1)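 Mice dosed ip with compound in methylcellulose at 30, 100 or 300 mg/kg. MES or subcutaneous pentylenetetrazol seizure tests run 30 min and 4 h after dosing, and occasionally at 15 min and 1 h. Activity scored as the percentage of animals protected, in bands (75–100%, 50–75%, 25–50%, 0–25%, none).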

[3] = system: Mus musculus; assay: Anticonvulsant activity in Swiss mouse assessed as inhibition of maximal electroshock-induced seizures at 100 mg/kg, ip after 4 hrs; assay type: functional, organism-based; design: dose 100 mg/kg; method in brief: as §1
[4] = system: Mus musculus; assay: Anticonvulsant activity in Swiss mouse assessed as inhibition of ScPTZ-induced seizures at 30 mg/kg, ip after 4 hrs; assay type: functional, organism-based; design: dose 30 mg/kg
Method in brief: (§2)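 Mice dosed ip with compound in methylcellulose at 30, 100 or 300 mg/kg. MES or subcutaneous pentylenetetrazol seizure tests run 30 min and 4 h after dosing, and occasionally at 15 min and 1 h.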

[5] = system: Mus musculus; assay: Anticonvulsant activity in Swiss mouse assessed as inhibition of ScPTZ-induced seizures at 30 mg/kg, ip after 30 mins; assay type: functional, organism-based; design: dose 30 mg/kg; method in brief: as §2
[6] = system: Mus musculus; assay: Anticonvulsant activity in Swiss mouse assessed as inhibition of maximal electroshock-induced seizures at 30 mg/kg, ip after 4 hrs; assay type: functional, organism-based; design: dose 30 mg/kg; method in brief: as §2
[7] = system: Mus musculus; assay: Anticonvulsant activity in Swiss mouse assessed as inhibition of maximal electroshock-induced seizures at 30 mg/kg, ip after 30 mins; assay type: functional, organism-based; design: dose 30 mg/kg; method in brief: as §2
[8] = Antioxidant activity assessed as inhibition of pyrogallol autooxidation; assay type: functional; design: concentration or dose not given beside the values; details: dose or concentration not given here
Method in brief: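 Pyrogallol autooxidation followed at 420 nm in pH 7.4 TRIS saline (5 mM TRIS, 50 mM NaCl). Compound at 0.5 mM final, from a 50 mM DMSO stock; DMSO alone served as blank. Reaction started with 0.75 mM pyrogallol. Percent inhibition calculated from rates over the first 2 min. Mean of three separate determinations.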

[9] = system: Mus musculus; assay: Anticonvulsant activity in Swiss mouse assessed as inhibition of ScPTZ-induced seizures at 100 mg/kg, ip after 30 mins; assay type: functional, organism-based; design: dose 100 mg/kg; method in brief: as §1
[10] = system: Mus musculus; assay: Anticonvulsant activity in Swiss mouse assessed as inhibition of ScPTZ-induced seizures at 100 mg/kg, ip after 4 hrs; assay type: functional, organism-based; design: dose 100 mg/kg; method in brief: as §1
[11] = system: Mus musculus; assay: Neurotoxicity in Swiss mouse assessed as inability of animal to maintain on rotarod at 100 mg, ip after 30 mins by rotarod test; assay type: toxicity, organism-based; details: in vivo, 0.5 h
Method in brief: (§3)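 Minimal acute neurotoxicity assessed by rotarod: mouse placed on a 1 inch knurled rod rotating at 6 rpm, at 15 min, 30 min, 1 h or 4 h after ip dosing in methylcellulose. Scored as the percentage of animals toxic, in bands (75–100%, 50–75%, 25–50%, 0–25%, none).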

[12] = system: Mus musculus; assay: Neurotoxicity in Swiss mouse assessed as inability of animal to maintain on rotarod […], ip after 4 hr by rotarod test; assay type: toxicity, organism-based; details: in vivo; method in brief: as §3
[13] = system: Mus musculus; assay: Neurotoxicity in Swiss mouse assessed as inability of animal to maintain on rotarod at 300 mg, ip after 30 mins by rotarod test; assay type: toxicity, organism-based; details: in vivo, 0.5 h; method in brief: as §3
[14] = system: Mus musculus; assay: Anticonvulsant activity in Swiss mouse assessed as inhibition of maximal electroshock-induced seizures at 300 mg/kg, ip after 30 mins; assay type: functional, organism-based; design: dose 300 mg/kg; method in brief: as §1
[15] = system: Mus musculus; assay: Anticonvulsant activity against magnesium deprivation mediated audiogenic seizure in OF1 mouse assessed as duration of recovery at 6 mg/kg, ip; assay type: functional; details: route intraperitoneal
[16] = system: Mus musculus; assay: Anticonvulsant activity against magnesium deprivation mediated audiogenic seizure in OF1 mouse assessed as duration of cunvulsions at 6 mg/kg, ip; assay type: functional; details: route intraperitoneal
[17] = system: Mus musculus; assay: Anticonvulsant activity against magnesium deprivation mediated audiogenic seizure in OF1 mouse assessed as duration of latency plus wide running period at 6 mg/kg, ip; assay type: functional; details: route intraperitoneal
[18] = system: Mus musculus; assay: Neuroprotective activity against ibotenate-induced focal cerebral injury in Swiss mouse assessed as reduction in size of lesions in grey matter at 4 ug/kg, ip; assay type: functional; design: scale not given: the % may be the effect or the level left
Method in brief: (§4)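 Swiss mouse pups anesthetized with isoflurane, then given 10 µg ibotenate by stereotaxic injection into the right frontoparietal area as two 1 µl boluses. Compound in DMSO given ip at 4 µg/kg; controls received DMSO ip. Brains fixed 5 days later. Lesion maximal diameter in white and cortical grey matter measured on cresyl-violet-stained serial coronal sections, 15 µm thick. ANOVA with Bonferroni test.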

[19] = system: Mus musculus; assay: Neuroprotective activity against ibotenate-induced focal cerebral injury in Swiss mouse assessed as reduction in size of lesions in white matter at 4 ug/kg, ip; assay type: functional; design: scale not given: the % may be the effect or the level left; method in brief: as §4
[20] = system: Mus musculus; assay: Anticonvulsant activity in OF1 mouse assessed as protection against NMDA-induced seizures at 49 mg/kg,; assay type: functional
Method in brief: (§5)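 Normally fed OF1 mice. Compound given ip 1 hr before ip NMDA (137 mg/kg). Protection scored as no seizures over 4 hours after NMDA and no death within 48 hours. […] At 49 mg/kg, the read-out was the NMDA seizure threshold.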

[21] = species: Mus musculus; assay: Anticonvulsant activity in OF1 mouse assessed as protection against NMDA-induced seizures; assay type: functional; method in brief: as §5
[22] = system: Mus musculus; assay: Toxicity in OF1 mouse assessed as rectal temperature at 30 mg/kg; assay type: organism-based; design: dose 30 mg/kg; details: in vivo
Method in brief: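 Rectal temperature measured in mice given 30 mg/kg ip, 1 hr before testing.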

[23] = system: Mus musculus; assay: Anticonvulsant activity in Swiss mouse assessed as inhibition of maximal electroshock-induced seizures at 300 mg/kg, ip after 4 hrs; assay type: functional, organism-based; design: dose 300 mg/kg; method in brief: as §1
[24] = system: Mus musculus; assay: Antinociceptive activity against thermal-stimulus induced pain reflex in OF1 mouse assessed as maximal possible effect at 30 mg/kg, ip after 45 mins by hot plate assay; assay type: functional; details: route intraperitoneal
Method in brief: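 OF1 mice given compound ip 45 min before testing, then placed on a hot plate at 55 ± 1 °C. Latency to a pain reflex (vocalization, paw lick, hindpaw flick or jump) recorded, with a 30 s cut-off. Latencies converted to % maximum possible effect. Mean ± SD, 6 treated vs 6 untreated mice per dose.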

[25] = system: Mus musculus; assay: Anticonvulsant activity in Swiss mouse assessed as inhibition of ScPTZ-induced seizures at 100 mg/kg, ip after 15 mins; assay type: functional; design: scale not given: the % may be the effect or the level left; details: route intraperitoneal; method in brief: as §1
[26] = system: Mus musculus; assay: Anticonvulsant activity in Swiss mouse assessed as inhibition of ScPTZ-induced seizures at 100 mg/kg, ip after 1 hr; assay type: functional; design: scale not given: the % may be the effect or the level left; details: route intraperitoneal; method in brief: as §1
[27] = system: Mus musculus; assay: Anticonvulsant activity in Swiss mouse assessed as inhibition of ScPTZ-induced seizures at 300 mg/kg, ip after 30 mins; assay type: functional; design: scale not given: the % may be the effect or the level left; details: route intraperitoneal; method in brief: as §1
[28] = system: Mus musculus; assay: Anticonvulsant activity in Swiss mouse assessed as inhibition of ScPTZ-induced seizures at 300 mg/kg, ip after 4 hrs; assay type: functional, organism-based; design: dose 300 mg/kg; method in brief: as §1
[29] = system: Mus musculus; assay: Neurotoxicity in Swiss mouse assessed as inability of animal to maintain on rotarod […], ip after 15 mins by rotarod test; assay type: toxicity, organism-based; details: in vivo; method in brief: as §3
[30] = system: Mus musculus; assay: Neurotoxicity in Swiss mouse assessed as inability of animal to maintain on rotarod […], ip after 1 hr by rotarod test; assay type: toxicity, organism-based; details: in vivo; method in brief: as §3
[31] = system: Mus musculus; assay: Neurotoxicity in Swiss mouse assessed as inability of animal to maintain on rotarod […], ip after 4 hrs by rotarod test; assay type: toxicity, organism-based; details: in vivo; method in brief: as §3
[32] = target: Glutamate NMDA receptor; assay: Displacement of [3H]TCP from NMDA receptor in rat cerebral cortex
[33] = system: Mus musculus; assay: Antinociceptive activity against thermal-stimulus induced pain reflex in OF1 mouse assessed as maximal possible effect at 60 mg/kg, ip after 45 mins by hot plate assay; details: route intraperitoneal
[34] = system: Mus musculus; assay: Anxiolytic activity against OF1 mouse assessed as increase in number of crossings of photocell activity meter at 5 mg/kg, ip administered 1 hr before testing measured for 3 mins; details: route intraperitoneal
[35] = system: Mus musculus; assay: Anxiolytic activity against OF1 mouse assessed as increase in number of crossings of photocell activity meter at 30 mg/kg, ip administered 1 hr before testing measured for 3 mins; details: route intraperitoneal
[36] = system: Mus musculus; assay: Anxiolytic activity against OF1 mouse assessed as increase in number of crossings of photocell activity meter at 10 mg/kg, ip administered 1 hr before testing measured for 3 mins; details: route intraperitoneal

Structure (SMILES): CN(CCNc1ccc(C(=N)N)cc1)c1ccc(C(=N)N)cc1.Cl.Cl
Activity [1]: Non-toxic
Activity [2]: inactive
Activity [3]: inactive
Activity [4]: inactive
Activity [5]: inactive
Activity [6]: inactive
Activity [7]: inactive
inhibition [8]: 17.5%
Activity [9]: inactive
Activity [10]: inactive
Activity [11]: 75%
Activity [12]: Non-toxic
Activity [13]: 75%

Structure (SMILES): CCN(CCNc1ccc(C(=N)N)cc1)c1ccc(C(=N)N)cc1.Cl.Cl
Activity [1]: Non-toxic
Activity [4]: inactive
Activity [6]: inactive
Activity [7]: inactive
inhibition [8]: 28.8%
Activity [11]: 75%
Activity [13]: 75%

IC50 [32]: 1400 nM
Structure (SMILES): N=C(N)c1ccc(NCCNc2ccc(C(=N)N)cc2)cc1
Activity [1]: Non-toxic
Activity [2]: inactive
Activity [3]: inactive
Activity [4]: inactive
Activity [14]: inactive
Activity [5]: inactive
Activity [6]: inactive
Activity [7]: inactive
Time [15]: 50.3 s
Time [16]: 1.4 s
Time [17]: 4.75 s
inhibition [8]: 36.3%
Activity [18]: 49%
Activity [19]: 69%
Activity [20]: >10%
ED50 [21]: 6 mg/kg
T [22]: 35.7 °C
Activity [23]: inactive
Activity [24]: 31.17%
Activity [9]: inactive
Activity [25]: 75%
Activity [26]: 75%
Activity [10]: inactive
Activity [27]: 75%
Activity [28]: inactive
Activity [11]: 25%
Activity [29]: 50%
Activity [30]: 75%
Activity [12]: Non-toxic
Activity [13]: 75%
Activity [31]: 25%
Activity [33]: 70.33%
Activity [34]: 103.3
Activity [35]: 13.3
Activity [36]: 90.5

Structure (SMILES): CN(CCN(C)c1ccc(C(=N)N)cc1)c1ccc(C(=N)N)cc1
Activity [1]: Non-toxic
Activity [2]: inactive
Activity [3]: inactive
Activity [4]: inactive
Activity [14]: inactive
Activity [5]: inactive
Activity [6]: inactive
Activity [7]: inactive
inhibition [8]: 51%
Activity [23]: inactive
Activity [9]: inactive
Activity [10]: inactive
Activity [27]: 75%
Activity [28]: inactive
Activity [11]: 25%
Activity [29]: 50%
Activity [30]: 25%
Activity [12]: Non-toxic
Activity [13]: 75%
Activity [31]: Non-toxic

Structure (SMILES): N=C(N)c1ccc(N)cc1
inhibition [8]: < 5%
